Measurements reported in ChEMBL document CHEMBL3272325, “Structure-activity relationships of dimeric Catharanthus alkaloids. 1. Deacetylvinblastine amide (vindesine) sulfate” (J Med Chem, 1978).
Active and inactive are the calls of the source. The calls are words filed in the database; no cut-off is given here.

Experiments:
B16 [1] = test: Antitumor activity against mouse B16 cells allografted in B6D2F1 mouse assessed as mean survival time at 0.36 mg/kg/day, ip administered on day 1, 5 and 9 (reference value: 20.0 days); assay type: functional; conditions: route intraperitoneal
Procedure, shortened: (§1)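 Male B6D2F1 mice implanted ip on day 0 with 0.25 mL of a 20% (w/v) B16 melanoma brei. Alkaloid sulfate salts given ip on days 1, 5, 9 or on days 5, 9, 13, groups of 10, against 30 untreated controls. Read-outs: median survival time with range of individual deaths, and percent increase in life span, with survivors counted on day 56.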

Gallus gallus = test: Neurotoxicity in iv dosed chicken assessed as neuromuscular disturbance by measuring loss of balance; assay type: organism-based; conditions: in vivo
[2] = Antitumor activity against mouse Ridgeway osteogenic sarcoma cells allografted in mouse at 0.1 to 0.2 mg/kg/day, ip; assay type: functional; conditions: route intraperitoneal
Procedure, shortened: (§2)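 Sulfate salts given ip on days 1-9 against ROS and GLS in mice; tumor growth scored as percent inhibition versus controls (+++ = 75-100%, ++ = 50-75%, ± = under 25%).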

B16 [3] = test: Antitumor activity against mouse B16 cells allografted in B6D2F1 mouse assessed as increase in life span at 1 mg/kg/day, ip administered on day 5, 9 and 13 measured for 56 days relative to untreated control; assay type: functional; conditions: route intraperitoneal; procedure, shortened: as §1
[4] = Acute toxicity in ip dosed mouse; assay type: organism-based; conditions: in vivo
P388 [5] = test: Antitumor activity against mouse P388 cells allografted in mouse assessed as survival at 0.22 mg/kg/day administered from day 1 to day 9; assay type: functional, organism-based
Procedure, shortened: (§3)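 P388 ascites implanted ip in mice; sulfate salts dosed either daily or as a single dose on day 1, 10 animals per group. Survivors per total were recorded, median life span was calculated using all deaths and survivors, and percent increase of life span was reported.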

B16 [6] = test: Antitumor activity against mouse B16 cells allografted in B6D2F1 mouse assessed as increase in life span at 1.67 mg/kg/day, ip administered on day 1, 5 and 9 measured for 56 days relative to untreated control; assay type: functional; conditions: route intraperitoneal; procedure, shortened: as §1
Rhesus monkey [7] = test: Neurotoxicity in iv dosed monkey assessed as peripheral neuropathy; conditions: in vivo
B16 [8] = test: Antitumor activity against mouse B16 cells allografted in B6D2F1 mouse assessed as mean survival time at 0.36 mg/kg/day, ip administered on day 5, 9 and 13 (reference value: 20.0 days); assay type: functional; conditions: route intraperitoneal; procedure, shortened: as §1
B16 [9] = test: Antitumor activity against mouse B16 cells allografted in B6D2F1 mouse assessed as increase in life span at 1.67 mg/kg/day, ip administered on day 5, 9 and 13 measured for 56 days relative to untreated control; assay type: functional; conditions: route intraperitoneal; procedure, shortened: as §1
B16 [10] = test: Antitumor activity against mouse B16 cells allografted in B6D2F1 mouse assessed as mean survival time at 0.216 mg/kg/day, ip administered on day 1, 5 and 9 (reference value: 20.0 days); assay type: functional; conditions: route intraperitoneal; procedure, shortened: as §1
P388 [11] = test: Antitumor activity against mouse P388 cells allografted in mouse assessed as increase in life span at 0.33 mg/kg/day, ip administered from day 1 to day 9 relative to untreated control; assay type: functional; conditions: route intraperitoneal
Procedure, shortened: (§4)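 P388 ascites implanted ip in mice, 10 animals per group. Sulfate salts given ip either daily on days 1-9 or as a single dose on day 1. Median life span was calculated using all deaths and survivors. Percent increase in life span was taken over untreated controls. The highest nontoxic dose was noted.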

P388 [12] = test: Antitumor activity against mouse P388 cells allografted in mouse assessed as survival at 1.8 mg/kg/day after 1 day; assay type: functional, organism-based; procedure, shortened: as §3
B16 [13] = test: Antitumor activity against mouse B16 cells allografted in B6D2F1 mouse assessed as mean survival time at 0.216 mg/kg/day, ip administered on day 5, 9 and 13 (reference value: 20.0 days); assay type: functional; conditions: route intraperitoneal; procedure, shortened: as §1
[14] = Antitumor activity against mouse Gardner lymphosarcoma cell allografted in mouse at 0.1 to 0.2 mg/kg/day, ip; assay type: functional; conditions: route intraperitoneal; procedure, shortened: as §2
P388 [15] = test: Antitumor activity against mouse P388 cells allografted in mouse assessed as survival at 1.2 mg/kg/day after 1 day; assay type: functional, organism-based; procedure, shortened: as §3
[16] = Toxicity in ip dosed mouse allografted with mouse P1534(J) cells administered from day 1 to day 9; assay type: organism-based; conditions: in vivo, read-out: MNTD
Procedure, shortened: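 P1534(J) leukemia implanted subcutaneously in mice. Sulfate salts given ip daily on days 1-9. Read-out was percent inhibition of tumor growth relative to untreated controls. The highest nontoxic dose was recorded.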

B16 [17] = test: Antitumor activity against mouse B16 cells allografted in B6D2F1 mouse assessed as increase in life span at 0.60 mg/kg/day, ip administered on day 5, 9 and 13 measured for 56 days relative to untreated control; assay type: functional; conditions: route intraperitoneal; procedure, shortened: as §1
B16 [18] = test: Antitumor activity against mouse B16 cells allografted in B6D2F1 mouse assessed as increase in life span at 0.216 mg/kg/day, ip administered on day 1, 5 and 9 measured for 56 days relative to untreated control; assay type: functional; conditions: route intraperitoneal; procedure, shortened: as §1
B16 [19] = test: Antitumor activity against mouse B16 cells allografted in B6D2F1 mouse assessed as increase in life span at 0.60 mg/kg/day, ip administered on day 1, 5 and 9 measured for 56 days relative to untreated control; assay type: functional; conditions: route intraperitoneal; procedure, shortened: as §1
P388 [20] = test: Antitumor activity against mouse P388 cells allografted in mouse assessed as increase in life span at 0.22 mg/kg/day, ip administered from day 1 to day 9 relative to untreated control; assay type: functional; conditions: route intraperitoneal; procedure, shortened: as §4
B16 [21] = test: Antitumor activity against mouse B16 cells allografted in B6D2F1 mouse assessed as mean survival time at 0.60 mg/kg/day, ip administered on day 5, 9 and 13 (reference value: 20.0 days); assay type: functional; conditions: route intraperitoneal; procedure, shortened: as §1
[22] = Toxicity in ip dosed mouse allografted with mouse p388 cells after 1 day; assay type: organism-based; conditions: in vivo, read-out: MNTD; procedure, shortened: as §4
B16 [23] = test: Antitumor activity against mouse B16 cells allografted in B6D2F1 mouse assessed as increase in life span at 1 mg/kg/day, ip administered on day 1, 5 and 9 measured for 56 days relative to untreated control; assay type: functional; conditions: route intraperitoneal; procedure, shortened: as §1
P388 [24] = test: Antitumor activity against mouse P388 cells allografted in mouse assessed as increase in life span at 1.2 mg/kg/day, ip after 1 day; assay type: functional; conditions: 24 h, route intraperitoneal; procedure, shortened: as §4
B16 [25] = test: Antitumor activity against mouse B16 cells allografted in B6D2F1 mouse assessed as increase in life span at 0.36 mg/kg/day, ip administered on day 5, 9 and 13 measured for 56 days relative to untreated control; assay type: functional; conditions: route intraperitoneal; procedure, shortened: as §1
B16 [26] = test: Antitumor activity against mouse B16 cells allografted in B6D2F1 mouse assessed as mean survival time at 1 mg/kg/day, ip administered on day 1, 5 and 9 (reference value: 20.0 days); assay type: functional; conditions: route intraperitoneal; procedure, shortened: as §1
Rhesus monkey [27] = test: Neurotoxicity in iv dosed monkey assessed as peripheral neuropathy; assay type: toxicity, organism-based, Macaca mulatta; conditions: in vivo
P388 [28] = test: Antitumor activity against mouse P388 cells allografted in mouse assessed as increase in life span at 2.7 mg/kg/day, ip after 1 day; assay type: functional; conditions: 24 h, route intraperitoneal; procedure, shortened: as §4
B16 [29] = test: Antitumor activity against mouse B16 cells allografted in B6D2F1 mouse assessed as mean survival time at 0.60 mg/kg/day, ip administered on day 1, 5 and 9 (reference value: 20.0 days); assay type: functional; conditions: route intraperitoneal; procedure, shortened: as §1
B16 [30] = test: Antitumor activity against mouse B16 cells allografted in B6D2F1 mouse assessed as mean survival time at 1.67 mg/kg/day, ip administered on day 1, 5 and 9 (reference value: 20.0 days); assay type: functional; conditions: route intraperitoneal; procedure, shortened: as §1
P388 [31] = test: Antitumor activity against mouse P388 cells allografted in mouse assessed as increase in life span at 4 mg/kg/day, ip after 1 day; assay type: functional; conditions: 24 h, route intraperitoneal; procedure, shortened: as §4
P388 [32] = test: Antitumor activity against mouse P388 cells allografted in mouse assessed as increase in life span at 1.8 mg/kg/day, ip after 1 day; assay type: functional; conditions: 24 h, route intraperitoneal; procedure, shortened: as §4
B16 [33] = test: Antitumor activity against mouse B16 cells allografted in B6D2F1 mouse assessed as mean survival time at 1 mg/kg/day, ip administered on day 5, 9 and 13 (reference value: 20.0 days); assay type: functional; conditions: route intraperitoneal; procedure, shortened: as §1
B16 [34] = test: Antitumor activity against mouse B16 cells allografted in B6D2F1 mouse assessed as mean survival time at 1.67 mg/kg/day, ip administered on day 5, 9 and 13 (reference value: 20.0 days); assay type: functional; conditions: route intraperitoneal; procedure, shortened: as §1
B16 [35] = test: Antitumor activity against mouse B16 cells allografted in B6D2F1 mouse assessed as increase in life span at 0.36 mg/kg/day, ip administered on day 1, 5 and 9 measured for 56 days relative to untreated control; assay type: functional; conditions: route intraperitoneal; procedure, shortened: as §1
[36] = Antitumor activity against mouse P1534(J) cells allografted in mouse assessed as tumor growth inhibition at 0.25 mg/kg/day, ip administered from day 1 to day 9 relative to unreated control; assay type: functional; conditions: P1534J, route intraperitoneal, read-out: TGI
Procedure, shortened: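 P1534(J) leukemia implanted subcutaneously in mice; sulfate salts given ip on days 1-9. Read-out is percent inhibition of tumor growth versus untreated controls.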

[37] = Acute toxicity in rat; assay type: organism-based; conditions: in vivo
[38] = Toxicity in ip dosed mouse allografted with mouse p388 cells administered from day 1 to day 9; assay type: organism-based; conditions: in vivo, read-out: MNTD; procedure, shortened: as §4
B16 [39] = test: Antitumor activity against mouse B16 cells allografted in B6D2F1 mouse assessed as increase in life span at 0.216 mg/kg/day, ip administered on day 5, 9 and 13 measured for 56 days relative to untreated control; assay type: functional; conditions: route intraperitoneal; procedure, shortened: as §1

SMILES: CC[C@]1(O)C[C@H]2CN(CCc3c([nH]c4ccccc34)[C@@](C(=O)OC)(c3cc4c(cc3OC)N(C=O)[C@H]3[C@@](O)(C(=O)OC)[C@H](OC(C)=O)[C@]5(CC)C=CCN6CC[C@]43[C@@H]65)C2)C1.O=S(=O)(O)O [VINCRISTINE SULFATE]
- MST (B16 [1]): 26 days
- Activity (Gallus gallus): Toxic
- TGI [2]: 75%
- ILS at 1 mg/kg/day (B16 [3]): 48%
- LD50 [4]: 2.1 mg/kg
- Activity (P388 [5]): inactive
- ILS at 1.67 mg/kg/day (B16 [6]): 75%
- Activity (Rhesus monkey [7]): Toxic
- MST (B16 [8]): 24 days
- ILS at 1.67 mg/kg/day (B16 [9]): 30%
- MST (B16 [10]): 24 days
- ILS at 0.33 mg/kg/day (P388 [11]): 181%
- Activity (P388 [12]): inactive
- MST (B16 [13]): 24.5 days
- TGI [14]: 75%
- Activity (P388 [15]): inactive
- MTD [16]: 0.25 mg/kg/day
- ILS at 0.6 mg/kg/day (B16 [17]): 22%
- ILS at 0.216 mg/kg/day (B16 [18]): 20%
- ILS at 0.6 mg/kg/day (B16 [19]): 52%
- ILS at 0.22 mg/kg/day (P388 [20]): 131%
- MST (B16 [21]): 24.5 days
- MTD at 24 h [22]: 4 mg/kg/day
- ILS at 1 mg/kg/day (B16 [23]): 62%
- ILS at 1.2 mg/kg/day (P388 [24]): 68%
- ILS at 0.36 mg/kg/day (B16 [25]): 20%
- MST (B16 [26]): 32.5 days
- Activity (Rhesus monkey [27]): Toxic
- ILS at 2.7 mg/kg/day (P388 [28]): 100%
- MST (B16 [29]): 30.5 days
- MST (B16 [30]): 35 days
- ILS at 4 mg/kg/day (P388 [31]): 118%
- ILS at 1.8 mg/kg/day (P388 [32]): 81%
- MST (B16 [33]): 29.5 days
- MST (B16 [34]): 26 days
- ILS at 0.36 mg/kg/day (B16 [35]): 30%
- inhibition in vivo at 0.25 mg/kg/day [36]: 77%
- LD50 [37]: 1 mg/kg
- MTD [38]: 0.33 mg/kg/day
- ILS at 0.216 mg/kg/day (B16 [39]): 22%
